Experimental data from ChEMBL document CHEMBL6177922, “Antibacterial activity of the structurally novel C-2 amine-substituted analogues based on quinoxaline” (RSC Med Chem, 2025).
Converted amounts (≈) assume the structure as drawn. The source made the active and inactive calls. The rule behind the calls is not given here.

Assays:
Staphylococcus aureus [1] = assay: Bactericidal activity against methicillin-resistant Staphylococcus aureus at 2 times MIC incubated for 24 hrs by time kill assay; type: functional, organism-based
In short: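 Time-kill: MRSA grown 24 h at 37 °C, adjusted to ~2 × 10^6 CFU mL-1, exposed at 2× or 3× MIC with shaking at 37 °C. Aliquots taken at 0.5–13 h, serially diluted 10-fold in PBS, plated on Mueller–Hinton agar, counted after 24 h at 37 °C. Duplicate.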

Cell membrane [2] = assay: Induction of cell membrane integrity in methicillin-resistant Staphylococcus aureus assessed as increase in K+ efflux at 3 times MIC by absorption spectrophotometric analysis; type: subcellular
In short: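 K+ leakage: mid-log MRSA (6 h) resuspended in 10 mM HEPES (pH 7.3)/5 mM glucose at ~2 × 10^6 CFU mL-1. Incubated with compound at 3× MIC at 37 °C for various times, PBS control. Supernatant K+ measured by atomic absorption spectrophotometry. Duplicate.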

Cell membrane [3] = assay: Induction of cell membrane permeabilization in Escherichia coli assessed as increase in fluorescence intensity at 3 times MIC incubated for 8 hrs by PI staining based confocal laser scanning microscopic analysis; type: subcellular
In short: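 Log-phase E. coli was washed and resuspended in PBS (10 mM, pH 7.2) at 2 × 10^6 CFU mL−1 (OD600 0.2–0.4). Cells were treated with 3× MIC for 8 h at 37 °C, with a PBS control, then stained with SYTO 9 and PI for 30 min in the dark and imaged by confocal microscopy. Run in duplicate.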

Staphylococcus aureus [4] = assay: Drug resistance, ratio of MIC for Staphylococcus aureus after 15 days to MIC for Staphylococcus aureus after initial exposure; type: functional; conditions: time 15 day
In short: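 Resistance development: MRSA serially subcultured in fresh medium starting from the initial MIC. MIC reassessed every 24 h over 24 days, alongside a reference antibiotic given in twofold dilutions.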

Staphylococcus aureus [5] = assay: Antibacterial activity against methicillin-resistant Staphylococcus aureus assessed as increase in number of bacteria at 2 times MIC measured at 3 hrs; type: functional, organism-based
In short: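 Cells washed three times in sterile saline by centrifugation, moved to fresh TSB at 37 °C. Viable counts plated on TSB agar at 2–17 h. PCE = t − c, the time for a 1-log rise in treated versus control. Run twice.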

Pseudomonas aeruginosa = assay: Antibacterial activity against drug sensitive Pseudomonas aeruginosa PAO1 assessed as reduction in bacterial growth by broth microdilution method; type: functional
In short: (§1)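 MICs were determined by standard twofold serial broth microdilution in lysogeny broth (LB) medium.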

MCF7 = assay: Cytotoxicity against human MCF7 cells assessed as inhibition of cell growth incubated for 24 hrs by MTT assay; type: functional, cell-based; conditions: MCF7, 24 h
In short: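 MTT assay with 24 h exposure of cells to the samples. IC50 is the concentration giving 50% growth inhibition, reported as mean ± S.D. of three independent experiments.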

Escherichia coli [6] = assay: Antibacterial activity against drug sensitive Escherichia coli DH5alpha assessed as reduction in bacterial growth by broth microdilution method; type: functional; in short: as §1
Staphylococcus aureus [7] = assay: Antibacterial activity against methicillin-resistant Staphylococcus aureus infected in Kunming mouse corneal infection model assessed as reduction in viable bacterial count at 6 mg/ml, TOP administered 3 times daily for 1 week; type: functional, organism-based; conditions: time 1.0 weeks
In short: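 Corneal infection model: male and female Kunming mice (~20 g) immunosuppressed with daily i.p. cyclophosphamide for 3 days. Anesthetized with i.p. avertin (400 mg kg-1), corneas abraded and given 20 μL MRSA (6 × 10^7 CFU mL-1). From 24 h post-infection, treated by topical smear three times daily for one week. Controls: 5% glucose and 5% vancomycin. Six mice per group. Corneal viable counts measured.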

Escherichia coli [8] = assay: Bactericidal activity against Escherichia coli assessed as inhibition of bacterial growth at 3 times MIC incubated for 24 hrs by time kill assay; type: functional, organism-based
In short: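 Time-kill assay: E. coli was precultured for […] at 37 °C and adjusted to about 2 × 10^6 CFU mL−1. It was exposed to 3× MIC at 37 °C with shaking. Samples were taken at 0.5–13 h, serially 10-fold diluted in PBS and plated on Mueller–Hinton agar, and colonies were counted after 24 h at 37 °C. Run in duplicate.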

Escherichia coli [9] = assay: Antibacterial activity against Escherichia coli measured for 9 days; type: functional, organism-based; conditions: time 9.0 day
In short: (§2)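 E. coli was serially subcultured in fresh medium, starting from the initial MIC. The MIC was redetermined every 24 h. A reference antibiotic was tested in parallel by twofold dilution. The regimen ran for 24 days in total.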

Escherichia coli [10] = assay: Antibacterial activity against Escherichia coli measured for 15 days; type: functional, organism-based; conditions: time 15.0 day; in short: as §2
Staphylococcus aureus [11] = assay: Antibiofilm activity against Methicillin-resistant Staphylococcus aureus assessed as reduction in number of viable cells at 2 times MIC incubated for 24 hrs; type: functional, organism-based
In short: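 Biofilm eradication: mid-log MRSA at 2 × 10^6 CFU mL-1 grown 48 h to form biofilms, then washed with PBS. Biofilms exposed to compound at MIC, 2× or 3× MIC for 24 h; medium-only control. Biofilms dispersed with trypsin–EDTA, serial 10-fold dilutions plated, colonies counted after 24 h, expressed as log10 CFU mL-1.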

Escherichia coli [12] = assay: Antibiofilm activity against Escherichia coli assessed as reduction in number of viable cells at 2 times MIC incubated for 24 hrs; type: functional, organism-based
In short: (§3)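 E. coli was grown to mid-log phase and adjusted to 2 × 10^6 CFU mL−1. Biofilms were grown for 48 h, then the spent medium was removed and loose cells were washed off with PBS. Compound was added at MIC, 2× MIC or 4× MIC for 24 h, with a sterile-medium control. Biofilms were dispersed with trypsin–EDTA, 10-fold dilutions were plated, and colonies were counted after 24 h as log10 CFU mL−1.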

Klebsiella pneumoniae = assay: Antibacterial activity against drug-resistant Klebsiella pneumoniae assessed as reduction in bacterial growth by broth microdilution method; type: functional
In short: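 Twofold serial dilution (microdilution) MIC in lysogeny broth (LB) medium against drug-resistant strains: MRSA USA300, vancomycin-resistant Enterococci, Klebsiella pneumoniae.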

Staphylococcus aureus [13] = assay: Bactericidal activity against methicillin-resistant Staphylococcus aureus assessed as reduction in colony forming unit at 3 times MIC […] by time kill assay; type: functional
Staphylococcus aureus [14] = assay: Antibacterial activity against methicillin-resistant Staphylococcus aureus assessed as reduction in viable bacterial count at 2 to 4 times MIC measured after 18 hrs; type: functional, organism-based
Cell membrane [15] = assay: Induction of cell membrane integrity in Escherichia coli assessed as increase in K+ efflux at 3 times MIC by absorption spectrophotometric analysis; type: subcellular
In short: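 Mid-log E. coli (6 h culture) was suspended to about 2 × 10^6 CFU mL−1 in 10 mM HEPES pH 7.3 plus 5 mM glucose (1:1). Cells were incubated with 3× MIC at 37 °C for various times, with a PBS control. Supernatant K+ was measured by atomic absorption spectrophotometry. Run in duplicate.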

Cell membrane [16] = assay: Induction of cell membrane permeabilization in methicillin-resistant Staphylococcus aureus assessed as increase in fluorescence intensity at 3 times MIC incubated for 8 hrs by PI staining based confocal laser scanning microscopic analysis; type: subcellular
In short: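 Log-phase MRSA washed in PBS (10 mM, pH 7.2) and resuspended at 2 × 10^6 CFU mL-1 (OD600 0.2–0.4). Treated at 3× MIC for 8 h at 37 °C, PBS control. Stained with SYTO 9/propidium iodide 30 min in the dark, imaged by confocal laser scanning microscopy. Duplicate.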

Escherichia coli [17] = assay: Antibiofilm activity against Escherichia coli assessed as reduction in number of viable cells at 4 times MIC incubated for 24 hrs; type: functional, organism-based; in short: as §3

CC(C)(C)c1ccc(CCNc2nc3ccccc3nc2N)cc1
Activity (Staphylococcus aureus [1]): inactive | Activity (Cell membrane [2]): Active | Activity (Cell membrane [3]): inactive | Ratio (Staphylococcus aureus [4]): 3 | Activity (Staphylococcus aureus [5]): Active | MIC (Pseudomonas aeruginosa): 64 µg/mL (≈ 200 µM) | IC50 (MCF7): 72.5 µg/mL (≈ 226 µM) | MIC (Escherichia coli [6]): 4 µg/mL (≈ 12.5 µM) | Activity (Staphylococcus aureus [7]): Active | Activity (Escherichia coli [8]): Active | Activity (Escherichia coli [9]): Active | Activity (Escherichia coli [10]): Active | Activity (Staphylococcus aureus [11]): Active | Activity (Escherichia coli [12]): Active | MIC (Klebsiella pneumoniae): 128 µg/mL (≈ 399 µM) | Activity (Staphylococcus aureus [13]): >6 log10CFU/ml | Activity (Staphylococcus aureus [14]): Active | Activity (Cell membrane [15]): Active | Activity (Cell membrane [16]): inactive | Activity (Escherichia coli [17]): Active
